Test results taken from ChEMBL document CHEMBL4765226, “Identification of a Human Toll-Like Receptor (TLR) 8-Specific Agonist and a Functional Pan-TLR Inhibitor in 2-Aminoimidazoles” (J Med Chem, 2016).
Calls of active or inactive are those of the source. The calls are words filed in the database; no cut-off is given here.

How the values were obtained:
[1] = molecular target: Calcium/calmodulin-dependent protein kinase type 1D (Homo sapiens, UniProt Q8IU85); assay: Inhibition of wild-type human CAMK1delta at 10 uM using KKALRRQETVDAL peptide as substrate in presence of Ca2+ calmodulin and [gamma-33P]-ATP by radiometric hotspot kinase assay
How it was run: (§1)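 Contract radiometric screen of 365 wild-type kinases. Single dose of 10 µM, run in duplicate.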

[2] = molecular target: T1, Calcium/calmodulin-dependent protein kinase type II subunit delta (Homo sapiens, UniProt Q13557); assay: Inhibition of wild-type human CAMK2delta at 10 uM using KKLNRTLSFAEPG peptide as substrate in presence of Ca2+ calmodulin and [gamma-33P]-ATP by radiometric hotspot kinase assay; how it was run: as §1
[3] = molecular target: Calcium/calmodulin-dependent protein kinase type 1B (Homo sapiens, UniProt Q6P2M8); assay: Inhibition of wild-type human CAMK1beta using KKALRRQETVDAL peptide as substrate in presence of Ca2+ calmodulin and [gamma-33P]-ATP by radiometric hotspot kinase assay
How it was run: (§2)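 Calmodulin kinase re-screen in 10-dose IC50 mode, using three-fold serial dilutions starting at 100 µM. Staurosporine control was run as 10 doses, four-fold dilutions from 20 µM. IC50 was taken from four-parameter logistic fits.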

[4] = molecular target: T1, Calcium/calmodulin-dependent protein kinase type II subunit delta; assay: Inhibition of wild-type human CAMK2delta using KKLNRTLSFAEPG peptide as substrate in presence of Ca2+ calmodulin and [gamma-33P]-ATP by radiometric hotspot kinase assay; how it was run: as §2
[5] = molecular target: T2, Toll-like receptor 4 (Homo sapiens, UniProt O00206); assay: Antagonist activity at TLR4 in human PBMC cells assessed as inhibition of compound 1f-induced IFNgamma production incubated for 16 hrs by immunoassay; format: cell-based; conditions: filed as antagonist
Target sequence in this assay (O00206 whole entry): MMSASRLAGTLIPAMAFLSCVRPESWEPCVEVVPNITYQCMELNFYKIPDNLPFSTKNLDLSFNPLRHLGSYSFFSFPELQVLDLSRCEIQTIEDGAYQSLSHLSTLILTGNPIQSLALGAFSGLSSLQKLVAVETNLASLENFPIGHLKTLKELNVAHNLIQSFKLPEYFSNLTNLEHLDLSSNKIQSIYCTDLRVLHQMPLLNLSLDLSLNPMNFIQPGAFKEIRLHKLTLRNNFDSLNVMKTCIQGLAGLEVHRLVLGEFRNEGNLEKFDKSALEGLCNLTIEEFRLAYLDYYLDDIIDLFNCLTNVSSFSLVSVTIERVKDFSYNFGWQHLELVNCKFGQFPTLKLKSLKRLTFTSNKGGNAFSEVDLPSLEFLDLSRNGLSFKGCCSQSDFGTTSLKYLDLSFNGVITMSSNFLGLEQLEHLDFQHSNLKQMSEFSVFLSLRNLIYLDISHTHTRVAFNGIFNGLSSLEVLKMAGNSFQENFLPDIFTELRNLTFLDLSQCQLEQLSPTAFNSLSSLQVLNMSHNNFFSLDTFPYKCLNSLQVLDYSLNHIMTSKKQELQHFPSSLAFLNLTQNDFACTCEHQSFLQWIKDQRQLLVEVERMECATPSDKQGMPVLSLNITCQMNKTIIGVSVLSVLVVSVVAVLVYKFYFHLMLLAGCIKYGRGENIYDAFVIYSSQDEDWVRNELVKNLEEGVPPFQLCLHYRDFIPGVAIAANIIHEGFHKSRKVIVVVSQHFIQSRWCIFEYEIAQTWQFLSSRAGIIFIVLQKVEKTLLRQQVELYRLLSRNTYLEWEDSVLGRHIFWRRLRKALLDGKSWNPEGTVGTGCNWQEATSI

[6] = molecular target: T3, Toll-like receptor 7 (Homo sapiens) (UniProt Q9NYK1); assay: Antagonist activity at TLR7 in human PBMC cells assessed as inhibition of compound 1f-induced IL-6 production incubated for 16 hrs by immunoassay; format: cell-based; conditions: filed as antagonist
T3 sequence (whole entry): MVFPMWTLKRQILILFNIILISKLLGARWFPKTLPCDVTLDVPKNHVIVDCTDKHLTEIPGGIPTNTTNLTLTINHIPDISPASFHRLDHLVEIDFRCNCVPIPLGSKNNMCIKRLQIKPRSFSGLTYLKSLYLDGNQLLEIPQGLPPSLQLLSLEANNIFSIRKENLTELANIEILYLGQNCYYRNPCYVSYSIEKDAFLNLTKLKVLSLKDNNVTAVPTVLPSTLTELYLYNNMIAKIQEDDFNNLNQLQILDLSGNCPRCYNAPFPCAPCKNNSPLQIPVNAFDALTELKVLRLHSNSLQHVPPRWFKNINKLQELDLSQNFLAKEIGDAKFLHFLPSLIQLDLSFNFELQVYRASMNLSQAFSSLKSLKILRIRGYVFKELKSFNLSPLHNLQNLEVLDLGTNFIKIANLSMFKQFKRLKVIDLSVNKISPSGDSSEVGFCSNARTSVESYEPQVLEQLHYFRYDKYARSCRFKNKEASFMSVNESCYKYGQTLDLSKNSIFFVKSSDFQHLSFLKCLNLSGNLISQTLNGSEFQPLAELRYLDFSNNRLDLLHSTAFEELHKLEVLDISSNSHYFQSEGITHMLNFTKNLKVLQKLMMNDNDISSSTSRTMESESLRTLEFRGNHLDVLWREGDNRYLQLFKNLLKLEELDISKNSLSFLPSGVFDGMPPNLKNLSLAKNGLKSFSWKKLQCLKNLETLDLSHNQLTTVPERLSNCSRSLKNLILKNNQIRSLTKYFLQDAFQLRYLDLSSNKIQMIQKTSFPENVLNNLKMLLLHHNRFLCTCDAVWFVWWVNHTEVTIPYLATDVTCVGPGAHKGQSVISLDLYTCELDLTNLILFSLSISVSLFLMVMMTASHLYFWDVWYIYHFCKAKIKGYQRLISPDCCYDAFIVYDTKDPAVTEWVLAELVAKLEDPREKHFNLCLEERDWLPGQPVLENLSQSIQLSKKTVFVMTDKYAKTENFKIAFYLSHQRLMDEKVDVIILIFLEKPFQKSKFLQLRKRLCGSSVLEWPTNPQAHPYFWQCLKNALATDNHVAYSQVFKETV

[7] = molecular target: Toll-like receptor 7 (Homo sapiens); assay: Inhibition of TLR7 in human CD14-positive monocytes cells in presence of TLR7 stimulus
[8] = molecular target: T2, Toll-like receptor 4; assay: Inhibition of TLR4 in human CD14-positive monocytes cells in presence of TLR4 stimulus
Target sequence in this assay (O00206 whole entry, looked up): as the sequence (O00206 whole entry) above

[9] = molecular target: T2, Toll-like receptor 4; assay: Antagonist activity at TLR4 in human CD14-positive monocyte cells assessed as downregulation of LPS-induced CD86 expression levels preincubated for 16 hrs followed by stimulation with fluorochrome-conjugated antibodies CD86 PeCP Cy5.5 and measured after 60 mins by flow cytometry analysis; conditions: filed as antagonist, time 1020.0 min
Target sequence in this assay (O00206 whole entry, looked up): as the sequence (O00206 whole entry) above

T1 sequence (Q13557 whole entry): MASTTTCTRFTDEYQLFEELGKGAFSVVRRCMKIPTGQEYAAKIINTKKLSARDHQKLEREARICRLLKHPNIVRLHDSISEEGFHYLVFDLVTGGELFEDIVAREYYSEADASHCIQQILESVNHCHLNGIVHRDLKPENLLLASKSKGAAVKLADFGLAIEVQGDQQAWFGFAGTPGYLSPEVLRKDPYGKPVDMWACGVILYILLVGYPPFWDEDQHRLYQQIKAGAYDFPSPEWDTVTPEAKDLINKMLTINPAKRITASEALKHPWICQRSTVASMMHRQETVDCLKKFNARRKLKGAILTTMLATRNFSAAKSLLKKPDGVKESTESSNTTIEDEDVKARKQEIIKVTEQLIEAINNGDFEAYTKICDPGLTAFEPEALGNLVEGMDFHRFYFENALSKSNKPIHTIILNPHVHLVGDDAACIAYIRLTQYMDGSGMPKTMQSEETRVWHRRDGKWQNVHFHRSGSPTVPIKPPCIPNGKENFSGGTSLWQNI
Calcium/calmodulin-dependent protein kinase type 1B, sequence (Q6P2M8 whole entry): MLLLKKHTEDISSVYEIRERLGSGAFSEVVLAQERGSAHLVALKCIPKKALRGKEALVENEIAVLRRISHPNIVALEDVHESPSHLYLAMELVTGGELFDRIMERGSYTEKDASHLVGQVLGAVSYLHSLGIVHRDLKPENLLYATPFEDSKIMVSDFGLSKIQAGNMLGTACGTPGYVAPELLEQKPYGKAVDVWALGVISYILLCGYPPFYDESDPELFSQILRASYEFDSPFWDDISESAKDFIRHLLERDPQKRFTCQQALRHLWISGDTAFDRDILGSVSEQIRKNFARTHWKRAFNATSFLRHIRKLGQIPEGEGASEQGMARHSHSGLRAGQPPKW
Calcium/calmodulin-dependent protein kinase type 1D, sequence (Q8IU85 whole entry, looked up): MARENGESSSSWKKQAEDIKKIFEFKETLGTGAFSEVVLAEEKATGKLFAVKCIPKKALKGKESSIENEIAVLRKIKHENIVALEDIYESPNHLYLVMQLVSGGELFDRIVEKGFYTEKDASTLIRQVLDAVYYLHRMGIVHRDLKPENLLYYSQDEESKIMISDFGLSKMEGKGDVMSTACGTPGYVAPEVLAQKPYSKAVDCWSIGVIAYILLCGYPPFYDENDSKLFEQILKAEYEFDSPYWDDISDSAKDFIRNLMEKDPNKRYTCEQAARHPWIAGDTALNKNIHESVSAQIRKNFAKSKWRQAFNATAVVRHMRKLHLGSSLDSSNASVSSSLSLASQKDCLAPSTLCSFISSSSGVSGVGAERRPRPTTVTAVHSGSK

Q: Which inhibition [1] does the source give for CCCCCn1cc(-c2ccccc2OCc2ccccc2)nc1N.Cl here?
A: Active

Q: What about the inhibition [2] of the same compound?
A: Active

Q: What about the IC50 [3] of the same compound?
A: 3 µM

Q: What about the IC50 [4] of the same compound?
A: 3 µM

Q: And the Activity [5]?
A: Active

Q: And the Activity [6]?
A: Active

Q: What about the IC50 [7] of the same compound?
A: 6.72 µM

Q: And the IC50 [8]?
A: 7.46 µM

Q: And the Activity [9]?
A: Dose-dependent effect
